Laboratory results published in ChEMBL document CHEMBL4346654 (Eur J Med Chem, 2019).
Converted amounts (≈) assume the structure as drawn.

Legend:
[1] = tested on: Staphylococcus aureus; assay: Antibacterial activity against MLS-resistant Staphylococcus aureus PU 32 expressing inducible ermA gene assessed as reduction in microbial growth by CLSI based two-fold broth dilution method; format: functional
[2] = tested on: Haemophilus influenzae; assay: Antibacterial activity against azithromycin-susceptible Haemophilus influenzae ATCC 49247 assessed as reduction in microbial growth by CLSI based two-fold broth dilution method; format: functional
[3] = tested on: Streptococcus pneumoniae; assay: Selectivity ratio of MBC to MIC for erythromycin-susceptible Streptococcus pneumoniae ATCC49619; format: functional
How it was run: (§1)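 Isolates were identified by 16S rDNA sequencing. MIC was determined by CLSI-recommended two-fold broth dilution. For MBC, samples from 1–8 fold MIC were transferred to culture medium and subcultured for 24 h without antibiotic.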

[4] = tested on: Streptococcus pneumoniae; assay: Antibacterial activity against Streptococcus pneumoniae 07P390 expressing constitutive ermB gene assessed as reduction in microbial growth by CLSI based two-fold broth dilution method; format: functional
[5] = tested on: Streptococcus pneumoniae; assay: Antibacterial activity against penicillin-susceptible Streptococcus pneumoniae PU 09 expressing mef gene assessed as reduction in microbial growth by CLSI based two-fold broth dilution method; format: functional
[6] = tested on: Streptococcus pneumoniae; assay: Bactericidal activity against penicillin-susceptible Streptococcus pneumoniae PU 09 expressing mef gene pretreated followed by subculture in absence of compound measured after 24 hrs; format: functional; how it was run: as §1
[7] = tested on: Streptococcus pneumoniae; assay: Selectivity ratio of MBC to MIC for penicillin-susceptible Streptococcus pneumoniae PU 09 expressing mef gene; format: functional; how it was run: as §1
[8] = tested on: Streptococcus pneumoniae; assay: Bactericidal activity against Streptococcus pneumoniae 07P390 expressing constitutive ermB gene pretreated followed by subculture in absence of compound measured after 24 hrs; format: functional; how it was run: as §1
[9] = tested on: Streptococcus pneumoniae; assay: Selectivity ratio of MBC to MIC for Streptococcus pneumoniae 07P390 expressing constitutive ermB gene; format: functional; how it was run: as §1
[10] = tested on: Haemophilus influenzae; assay: Bactericidal activity against azithromycin-susceptible Haemophilus influenzae ATCC 49247 pretreated followed by subculture in absence of compound measured after 24 hrs; format: functional; how it was run: as §1
[11] = tested on: Haemophilus influenzae; assay: Selectivity ratio of MBC to MIC for azithromycin-susceptible Haemophilus influenzae ATCC 49247; format: functional; how it was run: as §1
[12] = tested on: Streptococcus pyogenes; assay: Bactericidal activity against MLS-resistant Streptococcus pyogenes 01-968 expressing inducible ermB gene pretreated followed by subculture in absence of compound measured after 24 hrs; format: functional
How it was run: (§2)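 MBC assay. Following MIC determination by CLSI standard two-fold broth dilution, samples at 1–8 fold MIC were transferred to fresh culture medium. They were subcultured for 24 h without antibiotic. Isolates were identified by 16S rDNA sequencing. S. aureus ATCC 29213 was used as a control strain.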

[13] = tested on: Streptococcus pyogenes; assay: Selectivity ratio of MBC to MIC for MLS-resistant Streptococcus pyogenes 01-968 expressing inducible ermB gene; format: functional
How it was run: (§3)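 MBC/MIC ratio. MIC was measured by CLSI standard two-fold broth dilution. MBC was measured by transferring samples at 1–8 fold MIC to culture medium and subculturing for 24 h without antibiotic. Isolates were identified by 16S rDNA sequencing.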

[14] = tested on: Staphylococcus aureus; assay: Bactericidal activity against MLS/methicillin-resistant Staphylococcus aureus PU 32 expressing inducible ermA gene pretreated followed by subculture in absence of compound measured after 24 hrs; format: functional; how it was run: as §2
[15] = tested on: Staphylococcus aureus; assay: Selectivity ratio of MBC to MIC for MLS/methicillin-resistant Staphylococcus aureus PU 32 expressing inducible ermA gene; format: functional; how it was run: as §3
[16] = tested on: Staphylococcus aureus; assay: Antibacterial activity against MLS-resistant Staphylococcus aureus PU 20 expressing constitutive ermC gene assessed as reduction in microbial growth by CLSI based two-fold broth dilution method; format: functional
[17] = tested on: Streptococcus pyogenes; assay: Antibacterial activity against MLS-resistant Streptococcus pyogenes 12-206 expressing constitutive ermA gene assessed as reduction in microbial growth by CLSI based two-fold broth dilution method; format: functional
[18] = tested on: Streptococcus pyogenes; assay: Bactericidal activity against MLS-resistant Streptococcus pyogenes 12-206 expressing constitutive ermA gene pretreated followed by subculture in absence of compound measured after 24 hrs; format: functional; how it was run: as §2
[19] = tested on: Streptococcus pyogenes; assay: Selectivity ratio of MBC to MIC for MLS-resistant Streptococcus pyogenes 12-206 expressing constitutive ermA gene; format: functional; how it was run: as §3
[20] = tested on: Streptococcus pyogenes; assay: Antibacterial activity against Streptococcus pyogenes 12-207 expressing mef gene assessed as reduction in microbial growth by CLSI based two-fold broth dilution method; format: functional
[21] = tested on: Streptococcus pyogenes; assay: Bactericidal activity against Streptococcus pyogenes 12-207 expressing mef gene pretreated followed by subculture in absence of compound measured after 24 hrs; format: functional; how it was run: as §1
[22] = tested on: Streptococcus pyogenes; assay: Selectivity ratio of MBC to MIC for Streptococcus pyogenes 12-207 expressing mef gene; format: functional; how it was run: as §1
[23] = tested on: Moraxella catarrhalis; assay: Antibacterial activity against erythromycin-susceptible Moraxella catarrhalis 13L332 assessed as reduction in microbial growth by CLSI based two-fold broth dilution method; format: functional
[24] = tested on: Moraxella catarrhalis; assay: Bactericidal activity against erythromycin-susceptible Moraxella catarrhalis 13L332 pretreated followed by subculture in absence of compound measured after 24 hrs; format: functional; how it was run: as §1
[25] = tested on: Moraxella catarrhalis; assay: Selectivity ratio of MBC to MIC for erythromycin-susceptible Moraxella catarrhalis 13L332; format: functional; how it was run: as §1
[26] = AUCinfinity in Sprague-Dawley rat at 20 mg/kg, po after 0.25 to 24 hrs by LC-MS/MS analysis; format: ADME, organism-based; set-up: dose 20 mg/kg, time infinity, route oral; details: Sprague-Dawley, in vivo
How it was run: (§4)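 Male SD rats were given a single 20 mg/Kg oral dose. Blood was sampled at 0.25, 0.5, 1, 2, 4, 6, 8 and 24 h and centrifuged at 2500 g for 5 min at 4 °C. Drug levels were quantified by LC-MS/MS. t1/2, Cmax, Tmax, CL, MRT and AUC were calculated from the concentration–time data.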

[27] = AUC (0 to t) in Sprague-Dawley rat at 20 mg/kg, po after 0.25 to 24 hrs by LC-MS/MS analysis; format: ADME, organism-based; set-up: time upper 24 hr, dose 20 mg/kg, time lower 0.25 hr, route oral; details: in vivo; how it was run: as §4
[28] = Systemic plasma clearance in Sprague-Dawley rat at 20 mg/kg, po after 0.25 to 24 hrs by LC-MS/MS analysis; format: ADME, organism-based; how it was run: as §4
[29] = Half life in Sprague-Dawley rat at 20 mg/kg, po after 0.25 to 24 hrs by LC-MS/MS analysis; format: ADME, organism-based; details: in vivo; how it was run: as §4
[30] = MRT in Sprague-Dawley rat at 20 mg/kg, po after 0.25 to 24 hrs by LC-MS/MS analysis; format: ADME, organism-based; details: in vivo; how it was run: as §4
[31] = Tmax in Sprague-Dawley rat at 20 mg/kg, po after 0.25 to 24 hrs by LC-MS/MS analysis; format: ADME, organism-based; details: in vivo; how it was run: as §4
[32] = Cmax in Sprague-Dawley rat at 20 mg/kg, po after 0.25 to 24 hrs by LC-MS/MS analysis; format: ADME, organism-based; set-up: dose 20 mg/kg, route oral; details: in vivo; how it was run: as §4
[33] = target: Cytochrome P450 3A4 (Homo sapiens, UniProt P08684); assay: Inhibition of CYP3A4 in human liver microsomes assessed as reduction in metabolite formation using midazolam as substrate incubated for 10 mins in presence of NADPH by HPLC based mass spectrometric method; format: ADME
Sequence of Cytochrome P450 3A4 (P08684 whole entry): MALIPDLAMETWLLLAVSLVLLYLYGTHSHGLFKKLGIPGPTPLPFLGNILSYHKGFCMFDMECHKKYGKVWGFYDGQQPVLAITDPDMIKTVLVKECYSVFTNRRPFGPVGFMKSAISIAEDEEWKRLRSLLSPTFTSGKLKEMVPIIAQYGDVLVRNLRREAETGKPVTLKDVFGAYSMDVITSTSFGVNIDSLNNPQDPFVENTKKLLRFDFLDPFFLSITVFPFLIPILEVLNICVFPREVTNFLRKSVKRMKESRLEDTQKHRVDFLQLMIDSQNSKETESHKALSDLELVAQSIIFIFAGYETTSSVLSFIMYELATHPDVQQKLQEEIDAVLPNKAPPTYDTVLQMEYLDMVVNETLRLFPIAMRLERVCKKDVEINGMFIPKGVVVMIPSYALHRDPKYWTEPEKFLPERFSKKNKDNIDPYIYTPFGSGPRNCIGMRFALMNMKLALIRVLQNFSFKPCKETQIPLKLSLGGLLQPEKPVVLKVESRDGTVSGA
How it was run: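 Human liver microsome CYP3A4 with midazolam substrate in 0.1 M potassium phosphate buffer was prewarmed at 37 °C for 5 min. Compound and 25 mM NADPH solution (stock) were added, then incubated at 37 °C for 10 min. Ketoconazole served as the positive inhibitor. Metabolite was measured by UPLC–triple quadrupole MS as the metabolite/internal standard peak area ratio, and IC50 was derived by curve fitting.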

Which results are given for `CC[C@H]1OC(=O)[C@H](C)C(=O)[C@H](C)[C@@H](O[C@@H]2O[C@H](C)C[C@H](N(C)C)[C@H]2O)[C@](C)(OC)C[C@@H](C)C(=O)[C@H](C)[C@H]2N(CCCCn3cnc(-c4cccnc4)c3)C(=O)O[C@]12C` [TELITHROMYCIN]?
MIC [1]: 0.125 to 0.25 µg/mL; MIC [2]: 4 µg/mL; Selectivity ratio [3]: 1 - 4; MIC [4]: 0.016 to 0.125 µg/mL; MIC [5]: 0.25 to 0.5 µg/mL; MBC [6]: 0.5 to 4 µg/mL (≈ 0.616 to 4.93 µM); Selectivity ratio [7]: 2 - 8; MBC [8]: 0.125 to 1 µg/mL (≈ 0.154 to 1.23 µM); Selectivity ratio [9]: >=8; MBC [10]: 16 µg/mL (≈ 19.7 µM); Selectivity ratio [11]: 4; MBC [12]: 0.016 to 0.125 µg/mL (≈ 0.0197 to 0.154 µM); Selectivity ratio [13]: >=4 - 8; MBC [14]: ≥ 1 µg/mL; Selectivity ratio [15]: >=4 - 8; MIC [16]: > 256 µg/mL; MIC [17]: 0.031 µg/mL; MBC [18]: > 0.25 µg/mL; Selectivity ratio [19]: >8; MIC [20]: 0.25 µg/mL; MBC [21]: 1 µg/mL (≈ 1.23 µM); Selectivity ratio [22]: 4; MIC [23]: 0.25 µg/mL; MBC [24]: > 2 µg/mL; Selectivity ratio [25]: >8; AUC(0-inf) [26]: 927 ng·h/mL; AUC(0-t) [27]: 897 ng·h/mL; CL/F [28]: 363 mL/min/kg; half-life [29]: 1.22 h; MRT [30]: 3.27 h; Tmax [31]: 2 h; Cmax [32]: 204 ng/mL; IC50 [33]: 11.8 µM
